Shown are actives, neighbours in structure and some others; about 3.9% of the full set was active somewhere.
697 NFkB inh: inhibitors of the PMA/ionomycin-induced NF-kB reporter in 697 B cells; 697 B-cell NF-kB luciferase reporter, 16 h; inhibition, % at 4 µM; 330,000 tested, 0.33% active; AID 435022; in the data active means inhibition above about 35%
Gli-Sufu antag: antagonists of Gli-Sufu signaling; Sufu-KO-LIGHT fibroblasts, Gli luciferase reporter luminescence; 340,000 tested, 0.74% active; inhibition, % at 5 µM;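 active means inhibition above about 55%, limit read from the data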;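 further: 0% = DMSO-treated cells and 100% = wells with medium but no cells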
XBP1 UPR activ: activators of adaptive arm of unfolded protein response (XBP1). CHO-XBP1 luciferase reporter, IRE1-XBP1 UPR activation, luminescence; percent of tunicamycin response, DMSO as zero. activation, % at 20 µM. 330,000 tested, 0.33% active;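 active means versus positive control, 20 µM dose yields 30% or more activation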;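 further: 100% = tunicamycin at 10 µg/mL and 0% = DMSO only wells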
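assay system = CHO-XBP1 luciferase reporter cells | amount = 1000 cells/well | buffer or medium = F12 plus 10% FBS | compound dosing = single point, 20 µM final compound, 1% DMSO | incubation = 16-18 h cell attachment at 37 °C, then 6 h compound exposure | detection = Steady-Glo luminescence read | controls = tunicamycin 10 µg/mL and vehicle-only wells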
CHOP inh: inhibitors of CHOP induction in ER stress response; CHO-K1 CHOP-promoter luciferase, tunicamycin-induced, 15-18 h; inhibition, % at 10 µM; 220,000 tested, 3.8% active; AID 2732;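 active means compounds that reduced the stress-induced luciferase reporter signal by more than about 70% of percent inhibition, limit read from the data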;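 further: 0% = tunicamycin plus vehicle and 100% = wells without tunicamycin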
UPR CHOP act: activators of apoptotic arm of unfolded protein response (CHOP); CHO-CHOP luciferase reporter, UPR activation, luminescence; percent of tunicamycin response over DMSO baseline; 330,000 tested, 0.34% active; activation, % at 10 µM; AID 449763;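 active means at 10 µM dose, activation of 40% or more, normalized to positive control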;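 further: 100% = tunicamycin at 10 µg/mL and 0% = DMSO alone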
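Dosing – one dose, 10 µM in 0.5% DMSO · System – CHO-CHOP cells, stable luciferase reporter of PERK-eIF2a-CHOP signalling · Input – 500 cells/well · Control set – tunicamycin 10 µg/mL final as positive, DMSO-only wells as negative · Timing – 6 h compound treatment, 37 °C · Measure – % activation vs tunicamycin · Technique – luminescence read with Steady-Glo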
Jurkat NFkB inh: inhibitors of the PMA/ionomycin-induced NF-kB reporter in Jurkat cells. inhibition, % at 4 µM. AID 435003. 330,000 tested, 0.53% active. PMA/ionomycin-induced NF-kB luciferase reporter, luminescence; in the data active means inhibition above about 50%
Starred values were filed as active, the others as inactive; . = no result shown.

SMILES | 697 NFkB inh | Gli-Sufu antag | XBP1 UPR activ | CHOP inh | UPR CHOP act | Jurkat NFkB inh
O=C(c1ccc(Cl)c([N+](=O)[O-])c1)N1CCCc2ccccc21 | 0 | 1 | -1 | . | 5 | -11
CCOC(=O)/C(C#N)=C/c1ccc(-c2ccsc2C(=O)OC)o1 | -54 | -31 | 3 | 74* | 5 | -14
O=c1c2ccccc2nc(/C=C/c2ccc([N+](=O)[O-])o2)n1CCCO | -3 | 71* | 5 | -21 | 5 | 10
Oc1ccc(N=Nc2ccc3c(c2)OCCO3)c2cccnc12 | -119 | . | -2 | 0 | 8 | 32
CCN1C(=O)CS/C1=N\S(=O)(=O)c1ccc(Cl)cc1 | 26 | 5 | -1 | 17 | 0 | 12
CCOC(=O)c1ccccc1NC(=O)c1cccs1 | 14 | -14 | 2 | 92* | -1 | -10
COC(=O)c1cccc2c1-c1ccccc1/C2=N/O | -12 | -4 | 2 | 87* | -1 | 11
CC(=O)c1ccc(NS(=O)(=O)c2ccc(C(C)(C)C)cc2)cc1 | -12 | 18 | -1 | -4 | 3 | -2
CCOc1ccc(S(=O)(=O)N(CC(=O)N2CCC(C(N)=O)CC2)c2ccc(F)cc2)cc1 | -18 | 4 | -3 | . | 0 | -16
CC1CCc2c(C(=O)Oc3cccc(-n4cnnn4)c3)csc2C1 (centres undefined) | -16 | 2 | 1 | 89* | 0 | -8
COc1ccc(CNC(=O)CN2C(=O)COc3ccc(S(=O)(=O)N4CCCCC4)cc32)cc1 | -24 | 17 | 0 | . | -1 | -14
CCCCN(CCCC)CP(=O)(c1ccccc1)c1ccccc1 | -4 | 3 | -6 | 73* | -4 | -20
O=c1[nH]c(/C(Cl)=C/c2c(F)cccc2Cl)nc2cc(Cl)ccc12 | -22 | 7 | 4 | 79* | 2 | 3
Cc1cccc(NC(=S)N(CCc2nc3cc(C)c(C)cc3[nH]2)Cc2cccnc2)c1 | 28 | 2 | 4 | 80* | 2 | -10
CC(NC(=O)COC(=O)CCC(=O)c1ccc(F)cc1)c1ccccc1 (centres undefined) | -5 | -18 | 0 | . | 1 | 6
COc1ccc(-c2cc(C3CCN(c4cc(Cl)nc(N)n4)CC3)[nH]n2)cc1 | -60 | 23 | 2 | 73* | 5 | 3
O=Nc1c(O)n(Cc2cccc(Cl)c2)c2ccccc12 | -15 | 1 | 2 | 73* | 0 | 5
O=C(NCCSCc1ccco1)Nc1cc(Cl)cc(Cl)c1 | 6 | -1 | -1 | 70* | 3 | 2
CCOc1ccccc1Oc1cn[nH]c1-c1ccc(OCC(=O)NN)cc1O | -7 | 10 | -3 | . | -1 | -3
O=C(CNC(=O)Cc1cccc2ccccc12)NCc1ccc(F)cc1 | 12 | -12 | -1 | . | 0 | -20
CC1CCC(=NO)C(=NO)C1 (centres undefined) | . | 7 | . | . | . | .
O=C(NC(=S)Nc1cccnc1)c1cccs1 | 0 | -5 | -3 | 19 | 0 | -17
C=CCNC(=S)N/N=C/c1ccc(OCc2ccccc2Cl)cc1 | 23 | -1 | -4 | 92* | 0 | 2
Cc1nc2sc(C(c3ccc(Cl)cc3)N3CCN(c4ccccc4F)CC3)c(O)n2n1 (centres undefined) | -19 | 3 | -3 | 83* | -2 | -17
COc1cccc(C(CC(=O)Nc2cccc3ccccc23)NC(=O)c2ccccc2)c1 (centres undefined) | 6 | 8 | -1 | 84* | 2 | -2
SMILES | 697 NFkB inh | Gli-Sufu antag | XBP1 UPR activ | CHOP inh | UPR CHOP act | Jurkat NFkB inh
Cc1ccc(NC(=O)C(=O)NNC(=O)c2ccccc2C)cc1Cl | -15 | -26 | 0 | 71* | -2 | 7
Cc1ccc(C(=O)C(C)OC(=O)CCN2C(=O)C3C4C=CC(C5CC45)C3C2=O)cc1 (centres undefined) | -7 | 0 | -3 | . | 2 | 8
COc1nc(Nc2ccc([N+](=O)[O-])cc2)nc(NC2CCCCC2)n1 | 4 | 7 | 5 | 82* | 2 | -19
Cc1ccc(/C=[N+](\[O-])c2ccc(N(C)C)cc2)c2nsnc12 | -8 | -111 | 3 | -19 | 1 | -6
CCOC(=O)c1ccc(NC(=O)c2n[nH]c(=O)c3ccccc23)cc1 | 5 | -26 | -1 | 14 | 4 | -29
CC(C)Cn1c(SC(C)C(=O)Nc2ccc3c(c2)OCCO3)nc2ccccc2c1=O (centres undefined) | . | 2 | . | 76* | . | .
Cc1oc(-c2ccc(Cl)cc2)nc1CN1CCC(C(=O)N2CCc3ccccc3C2)CC1 | -17 | 7 | 6 | 91* | 0 | 16
CCCCNCC1C(Oc2ccc(Cl)cc2)C(=O)N1c1ccccc1C (centres undefined) | -16 | 22 | 2 | 77* | 1 | -2
Cc1ccc(S(=O)(=O)N(CCC(=O)Nc2ccc(OC(F)(F)F)cc2)c2ccccc2)cc1 | 7 | -20 | -2 | 83* | 2 | 3
CC(C)Cc1nnc(NC(=O)CCC(=O)N2CCN(c3ccc(Cl)cc3)CC2)s1 | 4 | -3 | -5 | . | 1 | 19
Cc1ccc2c(c1)c1c(n2CC(O)Cn2c(C)nc3ccccc32)/C(=N\O)CCC1 (centres undefined) | 20 | -11 | 2 | 87* | -1 | 24
O=S1(=O)c2ccccc2N=NN1Cc1cc(Cl)cc(Cl)c1 | -2 | . | -3 | 92* | 0 | 4
CCCCSc1nc(C)cc(SCC(=O)N/N=C/c2cccc(OC)c2O)n1 | -30 | -2 | 3 | 75* | -2 | 10
c1ccc(Cn2nnc3c(N4CCOCC4)ncnc32)cc1 | -16 | 6 | -3 | -2 | 0 | -5
Cc1c(Cl)cccc1NC(=O)NC1CCCCC1 | -6 | -4 | -1 | 78* | 2 | -16
O=C1CN(C(=O)COc2ccc(Cl)c(Cl)c2)c2ccccc2N1 | 14 | -9 | -2 | . | 0 | 15
Cc1ccc(NS(=O)(=O)c2ccc(C3CCCCC3)cc2)cc1 | -26 | 6 | -3 | 95* | -1 | 8
CCOC(=O)C1=C(C)Nc2ncnn2C1/C=C/c1ccccc1 (centres undefined) | 6 | 10 | 1 | 58 | 2 | 5
CCN(CC)S(=O)(=O)c1ccc(NC(=O)CCN2C(=O)C3CC=CCC3C2=O)cc1 (centres undefined) | 16 | 14 | -1 | . | 1 | 1
Cc1cc(C)cc(NC(=S)N2CCC(N(C)CC3CCCO3)CC2)c1 (centres undefined) | -5 | 4 | 0 | 10 | 1 | -5
O=C(CN1C(=O)C2C3C=CC(C3)C2C1=O)N1CC(=O)N(CCc2ccccc2)C(=O)C1 (centres undefined) | -14 | -5 | 0 | 74* | -5 | 0
CSc1ccc(S(=O)(=O)NCCOc2ccccc2C)cc1 | -31 | -1 | -1 | 72* | 0 | 15
Cc1ccc(NC(=O)COC(=O)Cc2cccs2)cc1S(=O)(=O)N1CCOCC1 | 14 | -12 | -5 | . | 0 | 5

Screening data as filed in PubChem.
